5HT1E antag = antagonists of human 5-HT1E serotonin receptor. P28566. CHO 5-HT1E Ga15 NFAT-bla reporter, FRET, antagonist. inhibition, % at 6 µM. 65,000 compounds, 0.99% hits. AID 571;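 active = inhibition above a set limit, the mean inhibition across every tested compound plus 3 SD, cut at about 29% in these data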;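 also: signal is the 460 over 535 nm emission ratio of beta-lactamase substrate; 0% = agonist plus DMSO wells and 100% = wells without agonist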
Target sequence (P28566 whole entry, looked up): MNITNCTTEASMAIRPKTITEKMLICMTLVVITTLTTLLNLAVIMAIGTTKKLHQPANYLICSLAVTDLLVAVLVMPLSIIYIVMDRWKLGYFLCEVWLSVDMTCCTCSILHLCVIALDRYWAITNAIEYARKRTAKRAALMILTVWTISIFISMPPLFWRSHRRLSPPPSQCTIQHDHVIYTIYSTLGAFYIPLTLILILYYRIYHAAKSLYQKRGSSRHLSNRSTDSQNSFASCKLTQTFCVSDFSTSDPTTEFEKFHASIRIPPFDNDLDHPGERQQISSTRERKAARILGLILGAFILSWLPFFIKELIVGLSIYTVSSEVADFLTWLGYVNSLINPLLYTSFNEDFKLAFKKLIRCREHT
HTR1E agonist = agonists of human 5-HT1E serotonin receptor; P28566; CHO 5-HT1E Ga15 NFAT-bla reporter, FRET; 0% DMSO wells, 100% control agonist wells; activation, % at 6 µM; 65,000 compounds, 0.69% hits; AID 574;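 active = activation above a set limit, the screen-wide mean activation plus 3 SD, cut at about 8.5% in these data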;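 also: 100% = positive control agonist at 1 µM giving full maximal response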
S1P3 agonist = S1P3 (human) receptor agonism; Q99500; S1P3 NFAT-BLA reporter cells, FRET ratio; relative to 1 µM S1P, basal subtracted; activation, % at 4.5 µM; 60,000 compounds, 0.1% hits;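 active = activation above the screen-wide mean plus 3 SD, cut at about 4.5% in these data, passing the limit was not always enough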
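Assay system: stable CHO line with human S1P3, Gα16, NFAT-BLA reporter; Detection: FRET β-lactamase substrate fluorescence, excitation 405 nm, 460/535 nm emission ratio, background-subtracted; Read-out: percent activation versus median 1 µM S1P response, basal-subtracted, per plate; Incubation: cells plated overnight, compound 4 h 37 °C, substrate 2 h RT.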
S1P1 ag pot = S1P1 (human) agonism or agonism potentiation | P21453 | S1P1 CRE-bla cells, forskolin, beta-lactamase FRET, potentiator mode; S1P1 agonist co-added at EC20, 2 nM; 100% = saturating reference agonist, 0% = basal | activation, % at 9.5 µM | 56,000 compounds, 0.57% hits | AID 449;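 active = activation above a cutoff set at the mean activation of all tested compounds plus 3 SD, cut at about 54% in these data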;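 also: forskolin at 4 µM as EC80 and the EC20 agonist is SEW2871; 100% = SEW2871 at its EC100 plus forskolin at EC80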
5HT1a antag = 5-HT1a (human) receptor antagonism; CHO 5-HT1a Ga15 NFAT-bla reporter, antagonist mode; inhibition, % at 10 µM; 62,000 compounds, 0.68% hits; AID 612;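 active = inhibition above the mean of all tested compounds plus 3 SD, cut at about 43% in these data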;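 also: receptor stimulated by 5-CT agonist at 100 nM near EC80; beta-lactamase reporter measured by ratiometric fluorescence of a cleavable substrate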
5HT1a ag = 5-HT1a (human) receptor agonism | P08908 | CHO 5-HT1a Ga15 NFAT-bla reporter, FRET ratio; 0% basal, 100% maximal reference agonist | activation, % at 10 µM | 65,000 compounds, 0.56% hits;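 active = activation above the screen-wide mean activation plus 3 SD, cut at about 19% in these data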;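 also: 0% = DMSO wells and 100% = 5-CT at EC100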
An asterisk follows results filed as active; . = not tested or not shown. Rows were chosen to be rich in hits. Some 2.9% of all compounds tested hit in one or more screens of this group.

SMILES | 5HT1E antag | HTR1E agonist | S1P3 agonist | S1P1 ag pot | 5HT1a antag | 5HT1a ag
O=C(NC1CCS(=O)(=O)C1)C12CC3CC(CC(C3)C1)C2 (stereo unspecified) | -1 | -1 | -1 | -12 | 0 | -1
O=c1[nH]cnc2cc(Cl)ccc12 | 1 | -2 | -1 | 11 | 5 | 50*
COC(=O)c1[nH]c2cc(OC)c(OC)cc2c1NC(=O)CN1CCN(Cc2ccccc2)CC1 | 39* | 0 | 0 | -29 | 7 | 1
CCCCOc1ccccc1C1CC(=O)NC2=C1C(=O)CCC2 (stereo unspecified) | 29* | 2 | -2 | -24 | 16 | -2
CCOC(=O)Nc1oc2ccccc2c(=O)c1CN1CCOCC1 | 27 | 0 | 0 | 4 | 2 | 2
O=C(NCc1ccccc1)N1CCN(c2ccc(Cl)c(Cl)c2)CC1 | 19 | 1 | -1 | 100* | 19 | 0
CC1CCCC(NC(=O)c2ccc3c(=O)n(CC4CCCO4)c(=O)[nH]c3c2)C1C (stereo unspecified) | -8 | 0 | 0 | -5 | -9 | 54*
CS(=O)(=O)N(CC(=O)Nc1cccc(F)c1)Cc1ccccc1 | 2 | -1 | -1 | . | 3 | 0
CC(C)CN(C(=O)COC(=O)c1cc2c(s1)CCC2)C1CCS(=O)(=O)C1 (stereo unspecified) | 0 | 0 | -1 | -18 | -14 | -3
Cc1occc1C(=O)N1CCN(c2ccc(Cl)c(Cl)c2)CC1 | 5 | 1 | -1 | 69* | 9 | 2
Cc1ccc(C)c(N2CCN(Cc3nnnn3C3CCCCC3)CC2)c1 | -9 | 42* | -1 | -10 | 26 | 2
CC(=O)Nc1ccc(CN2CCN(c3cccc(C(F)(F)F)c3)CC2)cc1 | 3 | 23* | -2 | 0 | 10 | 9
Cc1nc(SCc2nc3ccccc3[nH]2)c2oc3ccccc3c2n1 | 39* | 0 | 0 | 6 | 32 | 0
CCN(CC)C(=O)Sc1cccc2cccnc12 | 8 | 0 | 0 | 4 | 2 | 0
CCOC(=O)Cc1csc(NC(=O)COc2ccc(N(C)S(=O)(=O)c3cccs3)cc2)n1 | 2 | 0 | . | . | 2 | -1
CC1Cc2ccccc2N1C(=O)c1cc2c(=O)n3ccccc3nc2n1C (stereo unspecified) | 39* | 0 | 0 | -57 | -14 | 3
Cc1sc(NC(=O)c2ccco2)c(C(c2cccnc2)N2CCN(c3ccc(F)cc3)CC2)c1C (stereo unspecified) | -18 | 4 | 0 | -27 | 0 | 2
Cn1nc(CC(=O)Nc2ccc3c(c2)OCCO3)c2ccccc2c1=O | 2 | -1 | -1 | 92* | 14 | -1
CCOC(=O)N1CCN(C(=O)c2ccc3c(c2)NC(=O)C(N2CCOCC2)S3)CC1 (stereo unspecified) | -5 | 0 | 1 | 0 | 8 | -2
Cc1c(OC(=O)CNC(=O)OC(C)(C)C)ccc2c3c(c(=O)oc12)CCC3 | -2 | 1 | 0 | -4 | -17 | -1
COc1ccc(Nc2nc(N)nc(CSc3n[nH]c(-c4ccccc4)n3)n2)cc1 | 42* | -1 | 0 | -32 | 2 | 0
O=C(c1cnn(-c2nc3ccccc3s2)c1)c1ccccc1O | 12 | 0 | -1 | -12 | -7 | 21*
Cc1ccc(-c2nnc3n2N=C(c2ccccc2)CS3)cc1 | 45* | 1 | -1 | 34 | 5 | -1
CCN(CC(=O)NC)S(=O)(=O)c1ccc(Br)cc1 | 7 | -1 | -1 | 3 | 5 | -3
COc1ccc(-c2cc(C(F)(F)F)nc(N3CCCCCC3)n2)cc1 | -10 | 1 | . | . | -7 | 3
SMILES | 5HT1E antag | HTR1E agonist | S1P3 agonist | S1P1 ag pot | 5HT1a antag | 5HT1a ag
CCc1ccc(-c2cn(-c3nc(C)cc(C)n3)c(=N)o2)cc1 | -10 | 0 | 1 | 8 | 18 | -1
CCn1c(SCC(=O)Nc2nccs2)nnc1-c1ccc(S(=O)(=O)N2CCCCC2)cc1 | -4 | 0 | 0 | 6 | -10 | 1
Oc1c(CN2CCOCC2)cc(COCc2ccccc2)c2cccnc12 | 43* | 1 | -1 | 8 | 17 | -1
O=C(CNC(=O)c1cccs1)NCCN1CCN(c2ccccc2F)CC1 | 0 | 0 | 1 | 6 | 5 | 0
CCOC(=O)CC(=O)CSc1[nH]c(=O)cc(C)c1C#N | 2 | 0 | -2 | -3 | . | 0
CCOC(=O)C(C(=O)OCC)c1cc(Br)c2noc3c2c1C(=O)c1ccccc1-3 | 32* | 0 | . | . | 48* | -4
Cc1ccc(-c2nc3nc4ccccc4nc3n2Cc2ccco2)cc1 | 28 | 0 | 1 | 48 | 50* | -3
Cc1ccc(-n2c(C)cc(C(=O)COC(=O)c3c(C)noc3C)c2C)cc1 | 0 | 0 | 0 | 62* | -6 | 1
O=C(CSC1=NCCS1)Nc1ccnc2ccccc12 | 18 | 1 | -3 | 109* | 18 | -1
c1cnc(Oc2ccc(-c3nnco3)cc2)cn1 | -5 | 0 | 1 | -1 | -6 | 0
COc1ccccc1C(=O)n1nc(-c2ccccc2)nc1NCc1ccco1 | 0 | -1 | -1 | -26 | 44* | -2
Cn1c(SC2=CS(=O)(=O)c3ccccc32)nc2ccccc21 | 50* | 1 | -1 | 28 | 74* | 0
COc1cc2c(cc1OC)C(COc1ccc(F)cc1)N(C(=O)c1ccco1)CC2 (stereo unspecified) | 18 | 0 | . | . | 30 | 1
Cc1nn(-c2ccccn2)c2c1C(c1ccsc1)C1=C(CCCC1=O)N2 (stereo unspecified) | 35* | 0 | 0 | -50 | -6 | 2
O=C(NC1CCCCC1)C(c1cccs1)N(CC1CCCO1)C(=O)c1csnn1 (stereo unspecified) | 5 | 0 | 0 | 17 | 12 | -3
CCCOC(=O)c1ccc(Oc2cn[nH]c2-c2ccc(OCC)cc2O)cc1 | -12 | 0 | 1 | -15 | 1 | -2
CCCC(=O)Nc1nn(C)c2nc3c(C)cccc3cc12 | 12 | 0 | -1 | -1 | 14 | 2
O=S1(=O)CC(O)C(Nc2ccccc2Cl)C1 (stereo unspecified) | 3 | 0 | -1 | -30 | -14 | -2
O=C(CSc1nnc(Cc2csc(Nc3cccc(Cl)c3)n2)o1)N1CCc2ccccc21 | -1 | 0 | -1 | 78* | -8 | 1
CC(=O)Nc1ccc(S(=O)(=O)NC(C(=O)O)C2=CCC=CC2)cc1 (stereo unspecified) | -13 | 0 | 0 | -29 | -1 | 1
Cc1oc(-c2cccc(Cl)c2)nc1CN1CCCC(C(=O)NCCCN2CCOCC2)C1 (stereo unspecified) | 6 | 0 | -1 | 0 | 16 | 30*
Cn1cccc1C(=O)c1ccc(Cl)cc1Cl | 11 | 0 | -1 | 0 | 4 | -3
CC1(C)CC(=O)C2=C(C1)OC(N)=C(C#N)C2C1CC=CCC1 (stereo unspecified) | -7 | 1 | 0 | 3 | -2 | 4
CC(=O)Nc1ccc(SCC(=O)c2cc(C)n(Cc3cccs3)c2C)cc1 | 11 | -1 | 0 | 13 | 2 | -2
Cc1nn(Cc2ccccc2)c2sc(C(=O)NCc3cccnc3)cc12 | 14 | 0 | 0 | -13 | 2 | 39*
